From the array DNA melting data of Ke et al. (doi:10.1101/2024.01.08.574731)

Columns and labels:
[1] = melting temperature; fluorescence melt of hairpins on a sequencing array, two-state fit, raised by 9.35 °C to match UV melts; settings: sodium 0.088 M
Method in brief: (§1)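 With Cy3 and quencher oligos annealed, library hairpins on a sequenced MiSeq flow cell were imaged for Cy3 fluorescence in 50 mM Na-HEPES pH 8.0, 25 mM NaCl, in 2.5 °C steps up to 60 °C. Melting temperature and folding enthalpy were derived from bootstrapped two-state fits of signals normalised to pre-quench Cy3 and to control constructs. Four replicates were combined by inverse variance, with fitted temperatures raised by 9.35 °C to match UV melts.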

[2] = folding enthalpy; higher = less favourable; fluorescence melt of hairpins on a sequencing array, two-state fit; settings: sodium 0.088 M
Method in brief: as §1

GGGCGCTCGAAAGAGCCC (((..(((....))))))
Tm [1]: 56.9 °C
folding enthalpy [2]: -58.5 kJ/mol

GCAGCGCGAAAGCCTTGC (((..((....))..)))
Tm [1]: 40 °C
folding enthalpy [2]: -51.8 kJ/mol

GTACGACGAAAGTCTTAC (((.(((....))).)))
Tm [1]: 40.3 °C
folding enthalpy [2]: -109 kJ/mol

GCAGCCGAAAGGCTCTGC ((((((....)))..)))
Tm [1]: 46.3 °C
folding enthalpy [2]: -51.2 kJ/mol

GATCCAACCGTGGATC ((((((....))))))
Tm [1]: 49.8 °C
folding enthalpy [2]: -127 kJ/mol

GCCAATCGAAAGATCGGC (((.(((....))).)))
Tm [1]: 49.8 °C
folding enthalpy [2]: -149 kJ/mol

GATCTCCGCAGAGATC ((((((....))))))
Tm [1]: 57.8 °C
folding enthalpy [2]: -145 kJ/mol

GGAGTCCGAAAGGAGTCC (((.(((....))).)))
Tm [1]: 63.3 °C
folding enthalpy [2]: -185 kJ/mol

GCGACGGGAAACTGTCGC (((((.(....).)))))
Tm [1]: 67.6 °C
folding enthalpy [2]: -150 kJ/mol

GGGAGGGAAACCTCCC ((((((....))))))
Tm [1]: 65.8 °C
folding enthalpy [2]: -134 kJ/mol

GAAAGCGAAAGCTGTTTC ((((((....)))..)))
Tm [1]: 32 °C
folding enthalpy [2]: -40.5 kJ/mol

GATCTGGCAGCAGATC ((((((....))))))
Tm [1]: 51.3 °C
folding enthalpy [2]: -175 kJ/mol

GCCAGGCGAAAGCTAGGC (((..((....))..)))
Tm [1]: 61.3 °C
folding enthalpy [2]: -117 kJ/mol

CATCTGAAAAGATG (((((....)))))
Tm [1]: 44.5 °C
folding enthalpy [2]: -105 kJ/mol

GGCTCCGGAAACGAAGCC ((((.((....)).))))
Tm [1]: 50.7 °C
folding enthalpy [2]: -169 kJ/mol

GAATGTGGAAACACATCC (.(((((....))))).)
Tm [1]: 36 °C
folding enthalpy [2]: -58.9 kJ/mol

GCGATGGATCGC ((((....))))
Tm [1]: 52.8 °C
folding enthalpy [2]: -95.5 kJ/mol

GCTTTTGGAAACGAAAGC (((((.(....).)))))
Tm [1]: 47.2 °C
folding enthalpy [2]: -163 kJ/mol

GATCACCTTCGTGATC ((((((....))))))
Tm [1]: 56.7 °C
folding enthalpy [2]: -203 kJ/mol

GATCCGTACGCGGATC ((((((....))))))
Tm [1]: 63.5 °C
folding enthalpy [2]: -165 kJ/mol

GAAGGCGAAAGCCTCTTC ((((((....)))..)))
Tm [1]: 54.5 °C
folding enthalpy [2]: -89.9 kJ/mol

GTACTCGAAAGAGCATAC ((((((....)))..)))
Tm [1]: 23.5 °C
folding enthalpy [2]: -45.8 kJ/mol

GTCGGCGAAAGCCGCGAC ((((((....)))..)))
Tm [1]: 57.7 °C
folding enthalpy [2]: -48.4 kJ/mol

GATCTCTTAGGAGATC ((((((....))))))
Tm [1]: 54.2 °C
folding enthalpy [2]: -159 kJ/mol

GATCTCGATCGAGATC ((((((....))))))
Tm [1]: 56.9 °C
folding enthalpy [2]: -203 kJ/mol

CGACCCGGAAACGGATCG (((.(((....))).)))
Tm [1]: 48.8 °C
folding enthalpy [2]: -140 kJ/mol

GCATGCGAAAGCACTGC ((((((....))).)))
Tm [1]: 51.3 °C
folding enthalpy [2]: -93.3 kJ/mol

GATCTGACGCAGATC ((((((...))))))
Tm [1]: 47.3 °C
folding enthalpy [2]: -123 kJ/mol

GTCGTGACGAAAGTCGAC (((..(((....))))))
Tm [1]: 46.3 °C
folding enthalpy [2]: -69.2 kJ/mol

GAAATGCGAAAGCATTC (((.(((....))))))
Tm [1]: 45.6 °C
folding enthalpy [2]: -45.8 kJ/mol

GGTGATGGAAACGTTACC (((.(.(....).).)))
Tm [1]: 30.4 °C
folding enthalpy [2]: -80.5 kJ/mol

GCTCCAGGAAACTAGAGC ((((.((....)).))))
Tm [1]: 36.5 °C
folding enthalpy [2]: -106 kJ/mol

GCCTACGAAAGTATCGGC ((((((....)))..)))
Tm [1]: 40.6 °C
folding enthalpy [2]: -103 kJ/mol

GCATTCGAAAGAAGTGC ((((((....))).)))
Tm [1]: 40.2 °C
folding enthalpy [2]: -97.1 kJ/mol

GATCGGCGACCCGATC ((((((....))))))
Tm [1]: 55.6 °C
folding enthalpy [2]: -143 kJ/mol

GAGGCCGCGAAAGCGCTC (((..(((....))))))
Tm [1]: 35 °C
folding enthalpy [2]: -53.4 kJ/mol

GATCTACGGCTAGATC ((((((....))))))
Tm [1]: 37.1 °C
folding enthalpy [2]: -120 kJ/mol

GATCCCCAAAGGGATC ((((((....))))))
Tm [1]: 59.7 °C
folding enthalpy [2]: -140 kJ/mol

GCGCCCCGAAAGGGTCGC (((.(((....))).)))
Tm [1]: 68 °C
folding enthalpy [2]: -191 kJ/mol

GAATCCGGAAACGGATTC (((((((....)))))))
Tm [1]: 63.6 °C
folding enthalpy [2]: -189 kJ/mol

GATCTAGAGCTAGATC ((((((....))))))
Tm [1]: 39.4 °C
folding enthalpy [2]: -123 kJ/mol

GTCTTCTCGAAAGAGGAC (((..(((....))))))
Tm [1]: 33.5 °C
folding enthalpy [2]: -71.9 kJ/mol

GATCAAGCGTTTGATC ((((((....))))))
Tm [1]: 43.9 °C
folding enthalpy [2]: -129 kJ/mol

GATCGGAAATCCGATC ((((((....))))))
Tm [1]: 54.5 °C
folding enthalpy [2]: -188 kJ/mol

GATCGTTCGAACGATC ((((((....))))))
Tm [1]: 56.6 °C
folding enthalpy [2]: -226 kJ/mol

CGGTATCGGAAACGACCG (((..(((....))))))
Tm [1]: 36.3 °C
folding enthalpy [2]: -116 kJ/mol

GCTTCACGAAAGTGTAGC (((.(((....))).)))
Tm [1]: 53.8 °C
folding enthalpy [2]: -126 kJ/mol

GCCTAAGGAAACTTAGGC (((((((....)))))))
Tm [1]: 58.3 °C
folding enthalpy [2]: -168 kJ/mol

GCGACTTCGAAAGAACGC (((..(((....))))))
Tm [1]: 36.7 °C
folding enthalpy [2]: -93.7 kJ/mol

GACACTGAAAAGTGTC ((((((....))))))
Tm [1]: 58.6 °C
folding enthalpy [2]: -145 kJ/mol

GTAGCTGAAAAGCTAC ((((((....))))))
Tm [1]: 60 °C
folding enthalpy [2]: -158 kJ/mol

GCTCTACCGAAAGGTAGC (((..(((....))))))
Tm [1]: 31.3 °C
folding enthalpy [2]: -38.9 kJ/mol

GATCCTCAGAGGATC ((((((...))))))
Tm [1]: 52.1 °C
folding enthalpy [2]: -132 kJ/mol

GACTGCCGAAAGGCTGTC (((.(((....))).)))
Tm [1]: 63.2 °C
folding enthalpy [2]: -129 kJ/mol

GGCCTTGCGAAAGCAGCC (((..(((....))))))
Tm [1]: 45.2 °C
folding enthalpy [2]: -66.1 kJ/mol

GGGTGCGAAAGCAACCCC ((((((....)))..)))
Tm [1]: 66.6 °C
folding enthalpy [2]: -51.8 kJ/mol

GGGGTGGGAAACCGCTCC ((.(.((....)).).))
Tm [1]: 47.7 °C
folding enthalpy [2]: -91.7 kJ/mol

GCCCGGCGAAAGCTTGGC (((..((....))..)))
Tm [1]: 52.4 °C
folding enthalpy [2]: -78.5 kJ/mol

GATCGCGATTGCGATC ((((((....))))))
Tm [1]: 68.7 °C
folding enthalpy [2]: -143 kJ/mol

GGTTGTGGAAACGCAACC (((((.(....).)))))
Tm [1]: 54 °C
folding enthalpy [2]: -170 kJ/mol

GACAGCGAAAGCTGGGTC ((((((....)))..)))
Tm [1]: 62 °C
folding enthalpy [2]: -52 kJ/mol

GAGACGGAAACGTCTC ((((((....))))))
Tm [1]: 63.3 °C
folding enthalpy [2]: -167 kJ/mol

GATCTCCTTGGAGATC ((((((....))))))
Tm [1]: 60.5 °C
folding enthalpy [2]: -199 kJ/mol

GTGAGCGAAAGCTTCAC ((((((....))).)))
Tm [1]: 50.9 °C
folding enthalpy [2]: -80 kJ/mol

GTCAAGGCGAAAGCCGAC (((..(((....))))))
Tm [1]: 48.1 °C
folding enthalpy [2]: -42.6 kJ/mol

GCAAATACGAAAGTATGC (((..(((....))))))
Tm [1]: 38.7 °C
folding enthalpy [2]: -90.5 kJ/mol

GGCCACCGAAAGGTAGCC (((.(((....))).)))
Tm [1]: 57.5 °C
folding enthalpy [2]: -160 kJ/mol

GTGATAGGAAACTATTAC ((.((((....)))).))
Tm [1]: 34.1 °C
folding enthalpy [2]: -108 kJ/mol

GAACGCGAAAGCGGGTTC ((((((....)))..)))
Tm [1]: 47.1 °C
folding enthalpy [2]: -49.7 kJ/mol

GCTACCGAAAGGTTCAGC ((((((....)))..)))
Tm [1]: 35.5 °C
folding enthalpy [2]: -68.2 kJ/mol

GCGGTGACCGC ((((...))))
Tm [1]: 56.6 °C
folding enthalpy [2]: -98.8 kJ/mol

GCACGCGGAAACACGCGC ((.((.(....).)).))
Tm [1]: 40.1 °C
folding enthalpy [2]: -46.7 kJ/mol

GATCAGACGCTGATC ((((((...))))))
Tm [1]: 47.7 °C
folding enthalpy [2]: -143 kJ/mol

GGACCCGCGAAAGCGTCC (((..(((....))))))
Tm [1]: 36.7 °C
folding enthalpy [2]: -51.8 kJ/mol

GGAAGAGCGAAAGCTTCC (((..(((....))))))
Tm [1]: 43.8 °C
folding enthalpy [2]: -67.2 kJ/mol

GGGCTTGAAAAAGCCC ((((((....))))))
Tm [1]: 68.1 °C
folding enthalpy [2]: -150 kJ/mol

GATCGTATTCACGATC ((((((....))))))
Tm [1]: 55.1 °C
folding enthalpy [2]: -145 kJ/mol

GGCGTCGAAAGACCGGCC ((((((....)))..)))
Tm [1]: 51 °C
folding enthalpy [2]: -81.4 kJ/mol

GGCCGCGAAAGCGGTGCC ((((((....)))..)))
Tm [1]: 55.7 °C
folding enthalpy [2]: -41.9 kJ/mol

GGTTAATCGAAAGATACC (((..(((....))))))
Tm [1]: 29.2 °C
folding enthalpy [2]: -71.6 kJ/mol

GCTCTGGGAAACCAGGGC ((.((((....)))).))
Tm [1]: 54.6 °C
folding enthalpy [2]: -159 kJ/mol

GGCCGCCGAAAGGCTGCC (((.(((....))).)))
Tm [1]: 65.5 °C
folding enthalpy [2]: -128 kJ/mol

GGTCGACGAAAGTCTACC (((.(((....))).)))
Tm [1]: 49.8 °C
folding enthalpy [2]: -145 kJ/mol

GGAACCCGAAAGGGGTCC (((.(((....))).)))
Tm [1]: 68.2 °C
folding enthalpy [2]: -127 kJ/mol

GAGCAGGGAAACTTGCTC (((((.(....).)))))
Tm [1]: 49 °C
folding enthalpy [2]: -134 kJ/mol

GAGCGGAAACGCTC (((((....)))))
Tm [1]: 69.1 °C
folding enthalpy [2]: -115 kJ/mol

GCAGGCGAAAGCCGCTGC ((((((....)))..)))
Tm [1]: 68 °C
folding enthalpy [2]: -62 kJ/mol

GTTACCCGAAAGGGCAAC (((.(((....))).)))
Tm [1]: 47.3 °C
folding enthalpy [2]: -102 kJ/mol

GCTCTACGAAAGTATAGC (((.(((....))).)))
Tm [1]: 42.5 °C
folding enthalpy [2]: -124 kJ/mol

GAGTAAGGAAACCTACTC (((((.(....).)))))
Tm [1]: 33.2 °C
folding enthalpy [2]: -111 kJ/mol

GTTAGACGAAAGTCAAAC (((.(((....))).)))
Tm [1]: 43.6 °C
folding enthalpy [2]: -78 kJ/mol

GATCGAAATTTCGATC ((((((....))))))
Tm [1]: 53.7 °C
folding enthalpy [2]: -172 kJ/mol
